≈ marks a conversion by molar mass, not a printed value. Calls of active or inactive are those of the source. No cut-off for these calls is given here.
Key:
Vero = assay: Cytotoxicity against african green monkey Vero cells after 24 hrs by MTS assay; assay type: cell-based; conditions: chlorocebus sabaeus
How it was run: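 VERO cells seeded at 10^4 cells/well in MEM with antibiotics and 10% FBS, incubated 24 h (37 C, 5% CO2). Medium then replaced by 5% FBS, antibiotic-free medium with compound or DMSO for 24 h. MTS added and A490 read after 2 h, with DMSO wells as 100% survival. Toxic means 50% inhibition at 10-fold the MIC.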

Plasmodium falciparum = assay: Antimalarial activity as inhibition of schizont maturation against Plasmodium falciparum NF54 after 36 - 40 hrs; assay type: functional
How it was run: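 P. falciparum NF-54 kept in RPMI-1640 with 25 mM HEPES, 1% D-glucose, 0.23% sodium bicarbonate and 10% heat-inactivated human serum. Compounds tested in duplicate at 0.25–[…] in 96-well microassay with parasitized cells, 37 C, candle jar, 36–40 h. Giemsa-stained smears scored for ring maturation to schizonts. MIC is lowest concentration blocking complete schizont maturation.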

[1] = tested on: Mycobacterium tuberculosis; assay: Antitubercular activity against Mycobacterium tuberculosis H37Rv after 4 weeks by serial twofold dilution method; assay type: functional
How it was run: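 Serial twofold dilutions of a 1.0 mg/mL DMSO stock were incorporated into Middlebrook 7H10 agar slants with OADC. H37Rv grown on Lowenstein–Jensen medium was harvested in N-saline with 0.05% Tween-80 and dispersed with glass beads into a single-cell suspension. The working inoculum was 2 107 cfu/mL. MIC was the lowest concentration giving complete growth inhibition.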

[2] = Cytotoxicity against mouse BMDM cells after 5 days by MTS assay; assay type: cell-based; conditions: 120 h
How it was run: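 Mouse bone-marrow-derived macrophages plated at 10^5 cells/well in DMEM with antibiotics, 10% FBS, 15% (v/v) L-929 conditioned supernatant and non-essential amino acids. After compound exposure, incubated 5 days at 37 C, 5% CO2. MTS added and A490 read after 2 h, with DMSO wells as 100% survival. Toxic means 50% inhibition at 10-fold the MIC.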

Row | SMILES | Activity (Vero) | MIC (Plasmodium falciparum) | MIC ([1]; 672 h) | Activity [2] | MIC [1]
1 | COc1cccc(/C=C/C(=O)c2ccc(Nc3ccnc4cc(Cl)ccc34)cc2)c1OC | Non-toxic | inactive | 3.12 µg/mL (≈ 7.01 µM) | Non-toxic | 
2 | COc1cc(-c2cc(-c3ccc(Nc4ccnc5cc(Cl)ccc45)cc3)nc(N)n2)cc(OC)c1OC |  | inactive | 12.5 µg/mL (≈ 24.3 µM) |  | 
3 | Nc1nc(-c2ccc(Nc3ccnc4cc(Cl)ccc34)cc2)cc(-c2ccco2)n1 |  | inactive | 12.5 µg/mL (≈ 30.2 µM) |  | 
4 | NC(=O)c1cnccn1 [PYRAZINAMIDE] | Non-toxic |  | 50 µg/mL (≈ 406 µM) | Non-toxic | 
5 | CSc1ccc(-c2cc(-c3ccc(Nc4ccnc5cc(Cl)ccc45)cc3)nc(N)n2)cc1 |  | 1 µg/mL (≈ 2.13 µM) |  |  | inactive
6 | CCN(CC)CCCC(C)Nc1ccnc2cc(Cl)ccc12 (stereo unspecified) [CHLOROQUINE] |  | 0.125 µg/mL (≈ 0.391 µM) |  |  | 
7 | COc1ccc(-c2cc(-c3ccc(Nc4ccnc5cc(Cl)ccc45)cc3)nc(N)n2)cc1 |  | 2 µg/mL (≈ 4.41 µM) |  |  | inactive
8 | O=C(/C=C/c1ccc(Cl)cc1)c1ccc(Nc2ccnc3cc(Cl)ccc23)cc1 |  | inactive | 6.25 µg/mL (≈ 14.9 µM) |  | 
9 | CC(C)c1ccc(-c2cc(-c3ccc(Nc4ccnc5cc(Cl)ccc45)cc3)nc(N)n2)cc1 |  | 1 µg/mL (≈ 2.15 µM) | 6.25 µg/mL (≈ 13.4 µM) |  | 
10 | COc1ccc(OC)c(/C=C/C(=O)c2ccc(Nc3ccnc4cc(Cl)ccc34)cc2)c1 | Non-toxic | inactive | 3.12 µg/mL (≈ 7.01 µM) | Non-toxic | 
11 | Nc1nc(-c2ccc(Nc3ccnc4cc(Cl)ccc34)cc2)cc(-c2cccnc2)n1 |  | 1 µg/mL (≈ 2.35 µM) |  |  | inactive

Reference: ChEMBL document CHEMBL1137736, “Substituted quinolinyl chalcones and quinolinyl pyrimidines as a new class of anti-infective agents” (Eur J Med Chem, 2009)
